Experimental data taken from ChEMBL document CHEMBL4330151, “Antiviral Compounds from Codiaeum peltatum Targeted by a Multi-informative Molecular Networks Approach” (J Nat Prod, 2019).
pEC50, pIC50, pKd: −log10 of the molar value.

Columns and labels:
Chikungunya virus = assay: Antiviral activity against Chikungunya virus Indian Ocean strain 899 infected in African green monkey Vero cells assessed as protection against virus-induced cytopathic effect after 5 days by MTS assay; format: functional, organism-based; conditions: Indian Ocean strain 899, Vero, 120 h
[1] = Inhibition of DENV2 N-terminal His6-tagged NS5 protein expressed in Escherichia coli using (Poly U) RNA template […] in presence of ATP by picogreen dye based assay; design: species or system dengue virus type 2
[2] = Inhibition of ZIKV N-terminal His6-tagged NS5 protein expressed in Escherichia coli using (Poly U) RNA template […] in presence of ATP by picogreen dye based assay; design: species or system Zika virus
[3] = Cytotoxicity against African green monkey Vero cells by MTS assay; format: cell-based; conditions: chlorocebus sabaeus
Outline: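 Uninfected Vero A cells were exposed to the same compound concentrations as the CHIKV antiviral plates and incubated 5 days at 37 °C, 5% CO2. MTS/PMS was added for 1.5 h and absorbance read at 498 nm. OD values were converted to control percentages, and CC50 was obtained by logarithmic interpolation. Values are medians ± absolute deviation of at least three independent assays.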

[4] = Selectivity index, ratio of CC50 for African green monkey Vero cells to EC50 for Chikungunya virus Indian Ocean strain 899 infected in African green monkey Vero cells; format: toxicity; conditions: read-out: Ratio CC50/EC50
Outline: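 SI is CC50 (Vero) divided by EC50 (CHIKV) from the same 5-day MTS assay. For CC50, uninfected Vero A cells were exposed to the same compound concentrations. CC50 is the concentration reducing viable cells by 50%, by logarithmic interpolation of OD 498 nm control percentages. Median of ≥3 independent assays.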

[5] = Inhibition of GTP-bodipy binding to ZIKV N-terminal His6-tagged NS5 protein expressed in Escherichia coli after 15 mins by fluorescence polarization assay; design: species or system Zika virus; conditions: read-out: Kd(app)
Outline: (§1)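 Buffer was 50 mM Tris pH 7.5, 50 mM NaCl, 0.01% NP40 and 1 mM DTT, with 50 nM GTP-bodipy. NS5 was 300 nM for DENV-2 and 150 nM for ZIKV, with seven compound concentrations in 5% DMSO. Plates were incubated 15 min at room temperature, and fluorescence polarization was read at 485/520 nm after background subtraction. Kdapp was curve-fitted from triplicates in a single experiment.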

[6] = Inhibition of GTP-bodipy binding to DENV2 N-terminal His6-tagged NS5 protein expressed in Escherichia coli after 15 mins by fluorescence polarization assay; design: species or system dengue virus type 2; conditions: read-out: Kd(app); outline: as §1
[7] = Inhibition of ZIKV N-terminal His6-tagged NS5 protein expressed in Escherichia coli using (Poly U) RNA template […] in presence of ATP/Triton-X-100 by picogreen dye based assay; design: species or system Zika virus
[8] = Inhibition of DENV2 N-terminal His6-tagged NS5 protein expressed in Escherichia coli using (Poly U) RNA template […] in presence of ATP/Triton-X-100 by picogreen dye based assay; design: species or system dengue virus type 2

SMILES	pEC50 (Chikungunya virus)	pIC50 [1]	pIC50 [2]	CC50 [3] [µM]	selectivity ratio [4]	pKd [5]	pKd [6]	pIC50 [7]	pIC50 [8]
CC(=O)OCn1c(=O)c2c(c3ccccc31)OC(C)(C)[C@H]1CC[C@@](C)(O)[C@H](Cl)[C@H]21	< 3.62	< 3.92	< 3.86	> 239	–	–	–	–	–
Cn1c(=O)c2c(c3ccccc31)OC(C)(C)[C@H]1CC[C@@](C)(O)[C@H](Cl)[C@H]21	< 3.56	< 3.92	< 3.86	> 208	–	–	–	–	–
CC1(C)Oc2c(c(=O)[nH]c3ccccc23)[C@H]2[C@@H](Cl)[C@](C)(O)CC[C@@H]21	< 3.54	–	–	> 288	–	–	–	–	–
C=C(C)[C@@]12OC3(c4ccccc4)O[C@@H]1[C@@H]1[C@@H]4O[C@]4(CO)[C@@H](O)[C@@]4(O)[C@@H](C[C@H](C)[C@@H]4OC(=O)c4ccccc4)[C@@]1(O3)[C@](C)(O)[C@@H]2OC(=O)c1ccccc1	5.00	< 4.16	< 4.16	52	5	–	–	–	–
COc1cc2c3c(cc(O)c2cc1C)C(C)(C)C(=O)[C@@]1(OC)Oc2c(cc4c(cc(OC)c5cc(C)c(OC)cc54)c2C)O[C@@H]31	–	4.66	4.87	–	–	< 4.00	< 4.00	< 4.00	< 4.00
COc1cc2c3c(cc(O)c2cc1C)C(C)(C)C(=O)[C@]1(OC)Oc2c(cc4c(cc(OC)c5cc(C)c(OC)cc54)c2C)O[C@@H]31	–	4.75	4.90	–	–	< 4.00	< 4.00	< 4.00	< 4.00
Cn1c2c(c(=O)c3ccccc31)[C@H]1[C@@H](Cl)[C@](C)(O)CC[C@@H]1C(C)(C)O2	< 3.56	–	–	> 277	–	–	–	–	–
COc1cc2c(C)c3c(cc2c2cc(O)c(C)cc12)O[C@H]1c2c(cc(O)c4cc(C)c(O)cc24)C(C)(C)C(=O)[C@@]1(OC)O3	< 4.07	5.35	5.32	> 172	–	< 4.00	< 4.00	< 4.00	< 4.00
COc1cc2c(C)c3c(cc2c2cc(O)c(C)cc12)O[C@H]1c2c(cc(O)c4cc(C)c(O)cc24)C(C)(C)C(=O)[C@]1(OC)O3	< 3.76	5.04	5.09	> 129	–	< 4.00	< 4.00	< 4.00	< 4.00
COc1cc2c3c(cc(O)c2cc1C)C(C)(C)C(=O)[C@@]1(OC)Oc2c(cc4c(cc(OC)c5cc(C)c(O)cc54)c2C)O[C@@H]31	–	4.84	4.96	–	–	< 4.00	< 4.00	< 4.00	< 4.00
CO[C@]12Oc3c(cc4c(c3C)C(=O)C(=O)c3cc(C)c(O)cc3-4)O[C@H]1c1c(cc(O)c3cc(C)c(O)cc13)C(C)(C)C2=O	< 3.76	4.92	5.09	> 172	–	4.49	5.03	4.44	4.17
C=C(C)[C@@]12OC3(c4ccccc4)O[C@@]4([C@H]([C@H]1O)[C@@H]1O[C@]1(CO)[C@@H](O)[C@@]1(O)[C@H]4C[C@H](C)[C@@H]1OC(=O)c1ccccc1)[C@](C)(O3)[C@@H]2OC(=O)c1ccccc1	5.36	< 4.16	< 4.16	49	11	–	–	–	–
Nc1ncnc2c1ncn2[C@@H]1O[C@H](COP(=O)(O)OP(=O)(O)OP(=O)(O)O)C[C@H]1O	–	7.15	6.85	–	–	–	–	–	–
